In one assay the target is α2β4-nAChR (Homo sapiens, UniProt P30926+Q15822). The experiment in a line: two-electrode voltage clamp, Xenopus oocytes, peak inward current. In kind it is cell-based. Summed up: (§1)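 Human α2 and β4 (plus β3 for trinary) subunit cRNAs, ~4 ng each at 1:1 or 1:1:1, are injected into stage VI oocytes. Two to 7 days later, oocytes are clamped at –70 mV in Ringer, pH 7.5.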
Background: In two-electrode clamp one electrode senses voltage and the other passes current.

The target in the next assay is α2β4β3-nAChR (Homo sapiens, UniProt P30926+Q15822). Described as above. In kind it is cell-based. In outline: as §1
α2β4β3-nAChR, sequence (Q15822 27-529): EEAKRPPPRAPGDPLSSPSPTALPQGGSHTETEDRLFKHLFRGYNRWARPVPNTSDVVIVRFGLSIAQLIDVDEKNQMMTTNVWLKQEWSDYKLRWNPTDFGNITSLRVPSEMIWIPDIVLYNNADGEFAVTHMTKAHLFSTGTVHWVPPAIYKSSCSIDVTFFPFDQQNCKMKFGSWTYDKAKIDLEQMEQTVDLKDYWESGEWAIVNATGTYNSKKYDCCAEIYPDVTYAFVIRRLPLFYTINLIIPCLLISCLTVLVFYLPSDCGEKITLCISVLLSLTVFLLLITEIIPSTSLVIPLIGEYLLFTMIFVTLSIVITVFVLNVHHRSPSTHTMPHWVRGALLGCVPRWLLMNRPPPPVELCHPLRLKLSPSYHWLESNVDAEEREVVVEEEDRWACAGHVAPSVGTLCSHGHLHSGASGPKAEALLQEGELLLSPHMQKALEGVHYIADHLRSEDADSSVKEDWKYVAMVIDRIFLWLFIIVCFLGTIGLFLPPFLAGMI
α2β4β3-nAChR, sequence (P30926 22-498): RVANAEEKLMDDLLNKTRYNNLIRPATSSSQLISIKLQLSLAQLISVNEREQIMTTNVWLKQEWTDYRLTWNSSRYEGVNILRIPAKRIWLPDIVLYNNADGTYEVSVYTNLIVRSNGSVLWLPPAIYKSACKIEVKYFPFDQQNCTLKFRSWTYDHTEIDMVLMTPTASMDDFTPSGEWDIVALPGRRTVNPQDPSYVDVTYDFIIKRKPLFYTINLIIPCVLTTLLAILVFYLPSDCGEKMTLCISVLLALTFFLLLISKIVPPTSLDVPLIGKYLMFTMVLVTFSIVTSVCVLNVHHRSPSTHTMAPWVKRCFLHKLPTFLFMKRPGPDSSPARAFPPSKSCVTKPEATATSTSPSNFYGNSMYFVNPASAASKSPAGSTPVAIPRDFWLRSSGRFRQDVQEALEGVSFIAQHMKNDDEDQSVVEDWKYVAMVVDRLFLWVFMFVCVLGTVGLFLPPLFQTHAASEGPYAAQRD
α2β4β3-nAChR, sequence (Q05901 22-458 partner): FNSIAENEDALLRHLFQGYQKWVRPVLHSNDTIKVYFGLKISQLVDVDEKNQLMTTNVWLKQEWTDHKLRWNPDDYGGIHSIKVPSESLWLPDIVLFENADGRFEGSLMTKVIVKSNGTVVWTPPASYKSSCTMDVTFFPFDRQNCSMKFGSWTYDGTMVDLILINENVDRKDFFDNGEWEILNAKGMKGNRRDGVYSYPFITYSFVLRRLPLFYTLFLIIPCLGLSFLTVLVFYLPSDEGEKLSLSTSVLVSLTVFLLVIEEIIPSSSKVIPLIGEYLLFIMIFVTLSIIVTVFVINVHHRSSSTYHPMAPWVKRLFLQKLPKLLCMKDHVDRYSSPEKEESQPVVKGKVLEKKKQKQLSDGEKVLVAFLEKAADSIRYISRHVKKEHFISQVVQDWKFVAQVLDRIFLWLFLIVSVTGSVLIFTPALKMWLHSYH

Structures are written as SMILES.

α2β4-nAChR, sequence (Q15822 27-529): as the sequence (Q15822 27-529) above
α2β4-nAChR, sequence (P30926 22-498): as the sequence (P30926 22-498) above

Consider `CN1CCC[C@H]1c1cccnc1` [nicotine], for which the EC50 (in general, the concentration that produces a half-maximal response) at α2β4-nAChR was found to be 8.6 µM; on α2β4β3-nAChR, 7.3 µM.

These data come from PMC3569009 (Journal of neurochemistry, 2012).
